Source: PubChem BioAssay
Most compounds without a hit are left out; they make up all but 1.9% or so of the library.
aSyn UTR inh: 5' untranslated region of α-synuclein, MLPCN primary screen; alpha-synuclein 5'UTR reporter, inhibitor activity; inhibition, % (tested at 7.5 µM); 0.82% of 300,000 active; AID 1813; in the data active = inhibition above about 60%;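 note: H4 neuroglioblastoma cells stably carrying SNCA 5'UTR luciferase fusion; 0% = DMSO wells and 100% = positive control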
697 NFkB inh: lowers PMA/ionomycin-induced NF-kB signal in 697 B cells. 697 B-cell NF-kB luciferase reporter, 16 h. inhibition, % at 4 µM. 0.33% of 330,000 active. AID 435022; in the data active = inhibition above about 35%
Lipid droplet: modulators of hepatic lipid droplet formation | AID 1656 | inhibition, % at 6.5 µM | AML12 mouse hepatocytes, oleate lipid droplets, BODIPY imaging | 0.4% of 240,000 active;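 active = lipid droplet intensity inhibited by at least 50%, with more than 500 cells counted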
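Assay system: AML12 hepatocytes (mouse); Probe or stimulus: oleic acid at 100 µM to induce lipid droplet formation; Dosing: compound at 6.5 µM only; Schedule: compound with oleate, overnight; Detection: fluorescence imaging, 20x objective, two fields per well; Measure: % inhibition of lipid droplet signal.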
TAG inh: triacylglycerol accumulation inhibition; H9c2 cells, Nile Red lipid (TAG) fluorescence; cells loaded with 200 µM oleic acid; inhibition, % at 12.5 µM; 0.66% of 230,000 active;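 active = pattern-corrected inhibition of lipid staining of at least 50% with the nuclear-stain viability signal not falling by more than 50%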;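 note: 0% = DMSO wells and 100% = triacsin C control wells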
Jurkat NFkB inh: inhibitors of the PMA/ionomycin-induced NF-kB reporter in Jurkat cells. 0.53% of 330,000 active. inhibition, % at 4 µM. PMA/ionomycin-induced NF-kB luciferase reporter, luminescence; in the data active = inhibition above about 50%
APP 5UTR inh: APP translation inhibition | inhibition, % at 2 µM | SH-SY5Y APP 5'UTR-luciferase reporter, luminescence | 0.82% of 190,000 active;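 active = inhibition above a set limit, derived from the sample mean plus 3 SD, cut at about 45% in these data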
An asterisk follows results filed as active; ? = inconclusive; . = no result given.

SMILES	aSyn UTR inh	697 NFkB inh	Lipid droplet	TAG inh	Jurkat NFkB inh	APP 5UTR inh
COCCNC(=O)C1(C)CCCN(CCSc2ccccc2)C1 (stereo unspecified)	.	.	.	1	.	.
Cc1ccc2cc(CN(CC3CCCO3)C(=S)Nc3ccccc3)c(=O)[nH]c2c1C (stereo unspecified)	72*	-129	-94	.	37	53*
COc1ccc2cc(CO)n(C)c2c1	.	-1	.	.	7	.
O=C(O)c1ccc(-c2noc(-c3cccc(Cl)c3)n2)cc1	.	-117	.	6	-23	.
CC(=O)[C@@]1(O)C(C)CC2C3C=C(C)C4=Cc5c(cnn5-c5ccccc5)C[C@]4(C)C3C(O)C[C@@]21C (stereo partly specified)	81*	.	34	.	.	.
Oc1c(N=NC(=S)Nc2ccccc2F)c2ccccc2n1Cc1ccccc1F	87*	22	3	24	6	13
Cc1ccc(NC(=O)Nn2cnnc2)cc1Cl	12	2	-4	10	-12	.
Cc1cc(C(=O)NN=C2CCCCC2)c2ccccc2n1	.	.	-33	.	.	80*
CC1=NOC(=O)/C1=C/c1ccc(N(C)C)cc1	-7	13	.	.	-3	5
CCN(Cc1ccccc1)S(=O)(=O)c1ccc(C(=O)Nc2nnc(-c3ccccc3OC)o2)cc1	67*	-59	8	-15	-6	25
Cc1cc(C)c2c(c1)/C(=N/NS(=O)(=O)c1ccc(Br)cc1)CCC2	0	-5	-2	11	5	81*
CCn1c(/C=C\c2ccccc2C)nc2ccccc2c1=O	-63	-34	-13	-31	1	-7
COc1ccccc1C1CC(=O)Nc2cc(C)c(C)cc21 (stereo unspecified)	63*	-19	-18	.	35	.
c1ccc(-c2cn3nc(-c4ccccc4)sc3n2)cc1	101*	-167	.	1	-25	.
NS(=O)(=O)c1cccc(NC(=O)COC(=O)CNC(=O)c2ccc(-c3ccccc3)cc2)c1	.	14	.	-6	-11	.
Cc1ccc(CNC(=O)c2ccc(C)c(S(=O)(=O)N3CCCCC3)c2)cc1	.	2	.	4	1	.
CCOc1nc2ccccc2cc1C=O	-9	10	4	10	8	57*
COC(=O)c1sccc1NC(=O)c1c(C)c(-c2cccc(Cl)c2)nc2ccccc12	5	-5	3	.	-10	50*
COc1ccc(C2=NN(C(=O)CSc3nnc(C)n3C)C(c3ccco3)C2)cc1 (stereo unspecified)	-14	-2	-3	-9	6	-21
COc1ccc(CC2C(=O)NC(C)C(=O)N(C)C3Cc4ccc(cc4)Oc4cc(ccc4O)CC(C(=O)NC(C)C(=O)NC(C)C(=O)N2C)N(C)C3=O)cc1 (stereo unspecified)	.	.	.	111	.	.
Cc1ccccc1NC(=O)c1cc(C(=O)c2cc(Cl)ccc2O)cn(-c2ccccc2C)c1=O	2	-22	-1	5	-20	-13
CC(C)CC(=O)Nc1ccc(C(=O)COC(=O)C2CC(=O)N(Cc3ccccc3)C2)cc1 (stereo unspecified)	.	14	.	-15	-6	.
CCOc1ccccc1OCCCC(=O)Nc1cccc(-n2cnnn2)c1C	.	14	.	10	14	.
FC(F)(F)c1cc(Oc2ccccc2Cl)nc(-c2ccccn2)n1	64*	-12	.	.	3	-5
O=[N+]([O-])c1ccc(Sc2nnnn2-c2ccccc2)nc1	-20	-86	-5	.	39	94*
SMILES	aSyn UTR inh	697 NFkB inh	Lipid droplet	TAG inh	Jurkat NFkB inh	APP 5UTR inh
COc1ccc(-c2oc3cc(OC)c(O)c(OC)c3c(=O)c2OC)cc1O	65*	15	17	.	-4	14
Cc1cc(NC(=O)COC(=O)c2ccc(Cl)cc2)no1	.	.	.	-7	.	.
O=C1C=C(c2cccs2)C[C@H](c2ccccc2)[C@H]1n1nnc([N+](=O)[O-])n1	71*	20	-7	.	-10	16
CC(C)N=C(NS(=O)(=O)c1ccccc1)C(Cl)(Cl)Cl	-15	13	?	52*	9	12
CC(=C\C(=O)O)/C(=C\c1cccc2ccccc12)C(=O)O	-10	-21	-5	3	-3	.
CCOC(=O)[C@H]1[C@H]2COc3ccc(OC)cc3[C@@H]2N2C(=O)c3cc(F)c(F)cc3NC(=O)[C@@]12C	.	17	.	25	-4	.
